# Screens: PubChem BioAssay, several laboratories
# This is one part of a sample in which hits are shown more often than they occur.
# CHOP UPR activ = activators of apoptotic arm of unfolded protein response (CHOP). 330,000 tested, 0.34% active. activation, % at 10 µM. CHO-CHOP luciferase reporter, UPR activation, luminescence; percent of tunicamycin response over DMSO baseline. AID 449763;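 active = at 10 µM dose, activation of 40% or more, normalized to positive control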;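 also: 100% = tunicamycin at 10 µg/mL and 0% = DMSO alone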
#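 measured by = luciferase luminescence | assay system = CHO-CHOP cells, stable luciferase reporter of PERK-eIF2a-CHOP signalling | amount = 500 reporter cells seeded per well | timing = 6 h compound exposure at 37 °C after overnight seeding | controls = positive tunicamycin 10 µg/mL, negative DMSO alone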
# Fh CTSL1 inh = counter-screen for PFM18AAP inhibitors: inhibitors of F. hepatica cathepsin L1 | recombinant F. hepatica cathepsin L1, Z-Leu-Arg-MCA fluorescence | inhibition, % at 5.96 µM | 300,000 tested, 0.49% active;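 active = inhibition above the mean of all tested compounds plus 3 SD, set per screening campaign, cut at about 17% in these data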;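 also: 0% = plate median of test compound wells and 100% = 1 µM Z-Phe-Ala-diazomethylketone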
# UPR XBP1 act = activators of adaptive arm of unfolded protein response (XBP1). CHO-XBP1 luciferase reporter, IRE1-XBP1 UPR activation, luminescence; percent of tunicamycin response, DMSO as zero. activation, % at 20 µM. 330,000 tested, 0.33% active. AID 463104;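 active = versus positive control, 20 µM dose yields 30% or more activation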;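 also: 100% = tunicamycin at 10 µg/mL and 0% = DMSO only wells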
#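 Material: CHO-XBP1 cells stably carrying IRE1-XBP1-driven luciferase reporter | Medium: F12 with 10% serum | Compound dosing: 20 µM single concentration, DMSO 1% | Incubation: Overnight seeding at 37 °C, 6 h compound treatment at 37 °C | Detection: Steady-Glo luminescence read | Read-out basis: % activation of reporter signal versus tunicamycin and DMSO controls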
# CHOP inhibitor = blocks CHOP induction under ER stress | CHO-K1 CHOP-promoter luciferase, tunicamycin-induced, 15-18 h | inhibition, % at 10 µM | 220,000 tested, 3.8% active;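 active = compounds that reduced the stress-induced luciferase reporter signal by more than about 70% of percent inhibition, limit read from the data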;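 also: 0% = tunicamycin plus vehicle and 100% = wells without tunicamycin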
# UCH37 inh = human UCH37 deubiquitinating enzyme inhibition; Q9Y5K5; purified proteasome/UCH37, Ub-AMC cleavage fluorescence; inhibition, % (test concentration not listed); 330,000 tested, 0.33% active; AID 588478;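 active = mean inhibition over replicate wells above about 20%, limit read from the data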;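 also: 0% = compound-free wells with enzyme and 100% = wells lacking proteasome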
# Target sequence (Q9Y5K5 whole entry, looked up): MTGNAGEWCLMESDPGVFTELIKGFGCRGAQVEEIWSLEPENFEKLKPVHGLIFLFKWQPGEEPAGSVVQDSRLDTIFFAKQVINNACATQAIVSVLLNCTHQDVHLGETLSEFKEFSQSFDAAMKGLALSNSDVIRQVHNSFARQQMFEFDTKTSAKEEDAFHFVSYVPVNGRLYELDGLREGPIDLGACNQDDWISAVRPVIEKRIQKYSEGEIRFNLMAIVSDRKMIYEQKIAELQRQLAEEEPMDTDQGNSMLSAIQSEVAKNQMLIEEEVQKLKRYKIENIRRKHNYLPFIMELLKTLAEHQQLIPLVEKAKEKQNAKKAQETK
#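 assay system = human UCH37 enzyme supplied as purified proteasome complex | amount = proteasome at 0.15 nM in the dispensed enzyme solution | schedule = 30 min compound-proteasome preincubation then 25 min substrate reaction, room temperature | measured by = fluorescence, ex 355 nm, em 460 nm | benchmarks = no-proteasome wells (full inhibition) and compound-free wells (no inhibition)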
# XBP1 UPR conf = confirmation of adaptive unfolded protein response (XBP1) activators; shares compounds with UPR XBP1 act; CHO-XBP1 IRE1-XBP1 luciferase reporter, luminescence; activation, % at 20 µM; 1,000 tested, 63% active; AID 485299;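 active = reporter signal at least 30% of the positive control's activation in two or more of four replicate wells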;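 also: plate controls were DMSO negative control for no effect and tunicamycin 10 µg/mL positive control for full effect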
# Numbers without * were called inactive; x = no result given.
SMILES,CHOP UPR activ,Fh CTSL1 inh,UPR XBP1 act,CHOP inhibitor,UCH37 inh,XBP1 UPR conf
Cc1[nH][nH]c(=O)c1C=NN1CCOCC1,x,x,x,x,5.1,x
COc1ccc(-c2coc3cc4oc(=O)c5ccccc5c4cc23)cc1F,1.1,4.0,63.8*,5.4,1.0,23.4
Cc1nnc(N2CCCC(C(=O)Nc3cc(F)ccc3F)C2)c2nn(-c3ccccc3)c(C)c12 (stereo unspecified),4.9,4.3,41.4*,x,-31.3,-0.2
O=C(CCN1C(=O)/C(=C/c2ccccc2)SC1=S)Nc1ccccn1,1.2,-1.8,-2.9,x,5.6,x
CCOC(=O)C1=C(N)OC2=C(C(=O)CC(C)(C)C2)C1c1ccoc1 (stereo unspecified),0.7,-1.1,-2.4,9.1,1.9,x
C=CCN(CC=C)CC(O)Cn1c2ccccc2c2ccccc21 (stereo unspecified),-0.4,-2.2,2.5,59.4,5.1,x
Cn1c(-c2ccccc2)c(/C=N/NC(=O)c2ccc(O)cc2)c2ccccc21,11.0,7.7,34.6*,52.0,x,62.9*
O=Cc1cc2ccccc2nc1SCc1ccc(Cl)cc1,9.6,-0.7,42.6*,56.3,5.4,42.6*
CSc1nnc(C(C)(C)C)c(=O)n1N=Cc1ccc(Cl)cc1,x,x,x,x,1.9,x
C=CC[N+](C)(C)CCCNC(=O)C=NO,x,x,x,x,5.3,x
N#C/C(=C\c1ccc(N2CCOCC2)o1)c1ccccc1,1.8,15.2,0.7,37.1,2.5,x
Cc1cc(N2CCN(C)CC2)ccc1NC(=O)c1c2c(nc3ccccc13)CCN(Cc1ccccc1)C2,15.1,-0.3,41.5*,-39.9,4.3,11.9
c1ccc(-c2sc3ccccc3c2-c2ccc(OCCN3CCCC3)cc2)cc1,3.4,x,32.3*,x,x,19.2
CN1C(=O)/C(=C/c2ccccc2F)Sc2ccc(C(=O)NCC3CCCO3)cc21 (stereo unspecified),0.4,-3.2,-1.6,x,-4.4,x
COc1ccc(OC)c(-c2nnc3n2N=C(c2ccc(OC)c(OCC4CC4)c2)CS3)c1,1.4,x,32.1*,x,1.6,34.7*
COc1ccc(C(=O)NNC(=O)C(NC(=O)c2ccccc2NC(=O)c2ccco2)C(C)C)cc1 (stereo unspecified),0.5,-1.3,-1.6,30.0,1.8,x
Cc1ccc[n+](-c2[nH]c(=O)sc2C=N/N=C(\[O-])CCn2c3ccccc3c3ccccc32)c1,x,x,x,x,2.5,x
CCOC(=O)c1ccc(-c2ccc(C=NNC(=O)CN(c3ccccc3Br)S(C)(=O)=O)o2)cc1,x,x,x,x,-162.0,x
Oc1cc(-c2ccc(N3CCCCC3)nc2)cc2cccnc12,7.3,x,55.9*,x,-8.9,52.4*
COc1ccc(NC(=S)Nc2ccc3nc(C)c(C)nc3c2)cc1,0.0,0.9,2.1,-7.7,7.9,x
COc1cc(/C=N/Nc2nc(Nc3ccccc3)nc(-n3nc(C)cc3C)n2)cc(OC)c1OC,19.0,1.9,71.7*,-26.9,x,89.9*
COc1cccc(NC(=O)CCc2nnc3ccc(N4CCN(c5cccc(OC)c5)CC4)nn23)c1,3.2,1.2,-2.9,x,-2.9,x
COC(=O)c1ccc2c(=O)n(CC3CCCO3)c(SCC(=O)Nc3ccccc3Cl)nc2c1 (stereo unspecified),5.1,3.0,34.6*,45.1,-3.5,6.6
COc1cc(C=NNc2nc(=O)[nH]nc2C)ccc1O,x,x,x,x,14.8,x
COc1ccnc(-n2cccc2C=NO)c1C#N,x,x,x,x,2.9,x
SMILES,CHOP UPR activ,Fh CTSL1 inh,UPR XBP1 act,CHOP inhibitor,UCH37 inh,XBP1 UPR conf
COc1ccc(-c2cc(C(F)F)n3ncc(C(=O)N4CCc5ccccc5C4)c3n2)cc1,-1.1,1.5,37.6*,51.0,-166.1,72.6*
Cc1nn(-c2ccccc2)c(Oc2ccc(F)cc2)c1C=Nn1cnnc1,x,x,x,x,1.9,x
Cc1ccc(NN=C2CCCNC2=O)cc1,x,x,x,x,7.4,x
CCOC(=O)C(C)Oc1cccc2c(=O)n(CC(=O)Nc3cccc(OC)c3)ccc12 (stereo unspecified),-1.5,1.2,-2.4,22.9,0.5,x
CN(C)S(=O)(=O)c1cccc(NC(=S)NN=Cc2ccc(O)c(O)c2O)c1,x,x,x,x,9.2,x
Cc1ccc(Nc2nc3ccc(Cl)cc3n3cnnc23)cc1F,1.7,0.2,32.0*,x,-54.5,47.7*
O=S(=O)(c1ccc2nc(-c3ccccc3)[nH]c2c1)N1CCN(c2ccc(Cl)cc2)CC1,20.3,3.1,90.1*,105.2*,2.2,115.1*
Cn1c(/C=C/c2ccc(Cl)cc2Cl)c([N+](=O)[O-])c(=O)n(C)c1=O,25.7,6.6,38.3*,x,0.7,39.0*
CC(=NNC(=O)c1cc(Br)ccc1O)C(=NO)C(=O)Nc1ccccc1,x,x,x,x,6.4,x
Cn1nc(C(F)(F)F)c(/C=N/OC(=O)c2ccccc2)c1SCc1ccc(Cl)cc1,11.9,-2.2,48.2*,57.3,x,89.5*
CCn1c(SCC(=O)NN=Cc2c[nH]c3ccccc23)nnc1-c1ccc(C(C)(C)C)cc1,x,x,x,x,5.5,x
C[C@]12CCC3C(CC[C@H]4CCCC[C@]34C)C1CC[C@@]2(O)CNCCO (stereo partly specified),3.6,x,33.1*,x,-8.4,2.0
CCC(C)Nc1nc(N)c([N+](=O)[O-])c(NC2CCCCC2)n1 (stereo unspecified),0.0,2.2,34.9*,x,5.4,31.4*
Cc1cc(N2CCN(c3nc(-c4ccc([N+](=O)[O-])cc4)cs3)CC2)c2ccccc2n1,8.8,-3.7,68.0*,81.7*,7.0,39.5*
CCOC(=O)c1c(-c2ccc(C)o2)csc1NC(=O)CN1CCCCC1,0.5,10.1,-2.2,34.6,4.2,x
Cc1ccc(NC(=O)CCC(=O)NN=Cc2coc3ccccc3c2=O)cc1,x,x,x,x,-4.5,x
CC1(C)CC[C@@]23CC[C@]4(C)[C@@](OC2=O)(C3C1)[C@H]1O[C@H]1C1[C@@]2(C)CC[C@H](O)C(C)(C)C2CC[C@]14C (stereo partly specified),0.3,-3.4,50.1*,x,6.3,46.1*
CCOC(=O)c1c(NC(=O)/C=C/C(=O)O)sc(C)c1-c1ccc(C(C)(C)C)cc1,18.9,6.0,47.1*,38.6,16.3,46.9*
Cc1cc(C=NNC(=O)Cn2c3ccccc3c(=O)c3ccccc32)c(C)n1-c1ccccc1,x,x,x,x,-55.9,x
CC(=O)N(Cc1cc(=O)[nH]c2ccccc12)c1ccc(C)cc1,-0.8,1.7,9.2,44.5,-2.5,x
c1ccc(-c2nnc(SCc3nnc(-c4cccs4)o3)o2)cc1,-0.1,-4.6,-4.3,24.0,-4.5,x
COc1ccccc1NC(=O)c1cc2c(CO)cnc(C)c2oc1=Nc1ccccc1,12.4,-2.5,500.9*,x,3.9,167.5*
COc1ccc(CNC(=S)NN=C(C)c2ccc(OC)cc2)cc1,x,x,x,x,4.3,x
COc1cc(OC)c2c(-c3cccc(-c4ccc(CO)cc4)c3)cc(=O)oc2c1,0.3,x,34.1*,x,-3.2,29.7*
